Measured values published in ChEMBL document CHEMBL5584288, “Synthesis, biological evaluation and metadynamics simulations of novel N-methyl β-sheet breaker peptides as inhibitors of Alzheimer's β-amyloid fibrillogenesis” (RSC Med Chem, 2024).
Activity calls are given as the source filed them. The calls are words filed in the database; no cut-off is given here. Square brackets hold non-standard residues; d marks the D form. Peptide text beside a SMILES is read from it. Sar = CNCC(=O)O

Experiments:
[1] = biological target: Amyloid-beta precursor protein (Homo sapiens) (UniProt P05067); test: Inhibition of amyloid beta (1 to 42) (unknown origin) aggregation assessed as reduction in amyloid beta fibril formation at 200 uM incubated for 12 hrs by ThT-based fluorescence analysis
Sequence of Amyloid-beta precursor protein (Homo sapiens) (P05067 whole entry): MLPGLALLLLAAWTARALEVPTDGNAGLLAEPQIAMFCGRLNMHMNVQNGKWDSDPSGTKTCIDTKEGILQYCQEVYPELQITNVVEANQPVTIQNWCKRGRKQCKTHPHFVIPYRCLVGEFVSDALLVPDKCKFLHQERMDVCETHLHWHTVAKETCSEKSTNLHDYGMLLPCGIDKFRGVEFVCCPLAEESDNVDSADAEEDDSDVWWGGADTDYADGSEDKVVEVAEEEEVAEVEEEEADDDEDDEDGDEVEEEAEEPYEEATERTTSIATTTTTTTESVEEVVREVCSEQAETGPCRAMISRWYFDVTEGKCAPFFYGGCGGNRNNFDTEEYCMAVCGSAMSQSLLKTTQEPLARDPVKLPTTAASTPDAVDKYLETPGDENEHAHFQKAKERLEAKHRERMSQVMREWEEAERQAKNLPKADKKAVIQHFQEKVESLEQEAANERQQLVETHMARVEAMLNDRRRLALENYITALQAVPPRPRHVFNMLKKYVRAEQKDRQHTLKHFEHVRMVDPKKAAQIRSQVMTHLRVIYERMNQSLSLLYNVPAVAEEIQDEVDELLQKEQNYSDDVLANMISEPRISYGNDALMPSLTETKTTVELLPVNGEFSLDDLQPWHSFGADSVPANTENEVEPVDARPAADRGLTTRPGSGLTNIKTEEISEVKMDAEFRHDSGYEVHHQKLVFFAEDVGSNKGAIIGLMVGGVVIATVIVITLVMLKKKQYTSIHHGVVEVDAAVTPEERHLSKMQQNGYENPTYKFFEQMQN
Outline: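 Aβ1–42 (20 μM) incubated alone or with peptide (200 μM, tenfold molar excess) plus ThT (10 μM) in 20 mM Tris-HCl pH 7.4 at 20 °C. Real-time fluorescence (excitation 450 nm, emission 482 nm) recorded every 30 min for ~12 h. Intensity plotted against time. Three independent experiments.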

SH-SY5Y [2] = test: Cytoprotective activity against amyloid beta (25 to 35 residues)-induced toxicity in human SH-SY5Y cells assessed as increase in cell viability at 100 uM incubated for 24 hrs by MTT assay relative to control; type: functional
Outline: (§1)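 SH-SY5Y cells seeded at 2.0 × 10^4 per well, after 24 h exposed to Aβ25–35 (100.0 μM; DMSO stock 12.5 mM) for 48 h, washed twice with PBS, then given test peptides for a further 24 h. MTT read-out as in cytotoxicity assay. Viability relative to untreated control cells. Mean ± SD of six measurements from three independent experiments.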

SH-SY5Y [3] = test: Cytotoxicity against human SH-SY5Y cells assessed as reduction in cell viability at 10 to 100 uM after 48 hrs by MTT assay; type: toxicity, cell-based; conditions: dose 10-100 µM
Outline: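 Human SH-SY5Y neuroblastoma cells in DMEM with 10% FBS, penicillin/streptomycin, 37 °C, 5% CO2. Seeded at 1.5 × 10^4 per well, treated after 24 h, exposed 48 h. MTT 0.50 mg mL⁻¹ for 4 h at 37 °C, formazan dissolved in DMSO, absorbance 570 nm. Viability expressed as % mitochondrial redox activity of untreated control.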

[4] = Drug uptake in human SH-SY5Y cells at 100 uM by UHPLC-HR MS analysis; type: ADME, cell-based
Outline: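 SH-SY5Y cells seeded at 2.0 × 10^6 per 100 mm dish, treated after 24 h with peptides (100 μM) in FBS-free medium. Cell pellets quenched and extracted, sonicated 5 min, centrifuged 3500 rpm at 0 °C for 10 min. Supernatant lyophilized, reconstituted in acetonitrile and analysed by UHPLC-HR TOF-MS/MS, with extracted ion chromatograms of protonated molecular ions.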

SH-SY5Y [5] = test: Cytoprotective activity against amyloid beta (25 to 35 residues)-induced toxicity in human SH-SY5Y cells assessed as increase in cell viability incubated for 24 hrs by MTT assay; type: functional, cell-based; conditions: dose 10-100 µM; outline: as §1
SH-SY5Y [6] = test: Cytoprotective activity against amyloid beta (25 to 35 residues)-induced toxicity in human SH-SY5Y cells assessed as increase in cell viability at 10 uM incubated for 24 hrs by MTT assay relative to control; type: functional; outline: as §1

| Molecule | inhibition [1] | Activity (SH-SY5Y [2]) | Activity (SH-SY5Y [3]) | Drug uptake [4] | Activity (SH-SY5Y [5]) | Activity (SH-SY5Y [6]) |
| --- | --- | --- | --- | --- | --- | --- |
| CC[C@H](C)[C@H](NC(C)=O)C(=O)N[C@H](C(=O)N(C)CC(=O)N[C@@H](CC(C)C)C(=O)N[C@@H](CCSC)C(=O)N[C@H](C(=O)NCC(=O)N(C)CC(=O)N[C@H](C(N)=O)C(C)C)C(C)C)[C@@H](C)CC | Active |  |  |  |  |  |
| CC(=O)N[C@@H](Cc1ccccc1)C(=O)N[C@@H](CCCCN)C(=O)N[C@@H](CCC(=O)O)C(=O)N(C)CC(=O)N(C)CC(=O)N[C@H](C(N)=O)C(C)C (Ac-FKE[Sar][Sar]V-NH2) | Active |  |  |  |  |  |
| CC(=O)N[C@@H](CCCCN)C(=O)N(C)CC(=O)N[C@H](C(=O)N[C@@H](Cc1ccccc1)C(=O)N[C@@H](Cc1ccccc1)C(=O)N(C)CC(=O)N[C@@H](CCC(=O)O)C(N)=O)C(C)C (Ac-K[Sar]VFF[Sar]E-NH2) | Active | 142.1% | Non-Toxic | Active | Dose-Dependent Effect |  |
| CC(=O)N[C@@H](CCCCN)C(=O)N(C)CC(=O)N[C@H](C(=O)N[C@@H](Cc1ccccc1)C(=O)N(C)CC(=O)N[C@@H](CCC(=O)O)C(N)=O)C(C)C (Ac-K[Sar]VF[Sar]E-NH2) | Active |  | Non-Toxic | Active | Dose-Dependent Effect | ~30% |
| Ac-LPFFD-NH2 | Active | 110.8% | Non-Toxic |  | Dose-Dependent Effect |  |
